From ChEMBL document CHEMBL2346529, “The human Aurora kinase inhibitor danusertib is a lead compound for anti-trypanosomal drug discovery via target repurposing” (Eur J Med Chem, 2013)
Activity calls are given as the source filed them. The rule behind the calls is not given here.

Tests used:
[1] = Selectivity ratio of EC50 for human MOLT4 cells to EC50 for bloodstream form of Trypanosoma brucei brucei Lister 427 90-13; format: ADME, cell-based, MOLT-4; conditions: read-out: Ratio EC50
How it was run: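 The ratio is MOLT-4 EC50 over T. b. brucei 90-13 EC50. BF 90-13 cells in HMI-9 with G418 and hygromycin B were seeded at 1×10^5 cells/mL and exposed 48 h to 8 concentrations (50 nM–8 μM final, 0.2% DMSO) in triplicate. MOLT-4 cells were treated 4 days. Both were read by CTB fluorescence, with EC50 fitted from inhibition curves.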

MOLT-4 = experiment: Cytotoxicity against human MOLT4 cells assessed as inhibition of cell growth after 4 days by Cell Titer Blue end-point assay; format: cell-based; conditions: MOLT-4, 96 h
How it was run: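 MOLT-4 cells in RPMI 1640 with 20% FBS were seeded at 5×10^4 cells/mL and grown 24 h before inhibitor was added. There were 8 concentrations in triplicate, spanning 50 nM to 30 μM final. Treatment lasted 4 days, then CTB was added for 3 h at 37°C. Fluorescence was read at 560Ex/590Em, with cell-free background subtracted and DMSO-only wells taken as 100%. EC50 was fitted from inhibition curves.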

[2] = tested on: Trypanosoma brucei brucei; experiment: Antitrypanosomal activity against bloodstream form of Trypanosoma brucei brucei Lister 427 90-13 assessed as inhibition of growth in log phase after 48 hrs by Cell Titer Blue end-point assay; format: functional, organism-based; conditions: Lister 427 90-13, 48 h
How it was run: (§1)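 Dose-response: at least 8 final concentrations (50 nM–8 μM, 0.2% DMSO), each in triplicate, on log-phase bloodstream-form cells at 1×10^5 cells/mL. Incubation was 48 h at 37°C, 5% CO2, followed by a 3 h CellTiter-Blue fluorescence read with background subtracted. EC50 was derived from inhibition curves. YTat1.1 was culture-adapted from rat blood in HMI-9 with FBS and Serum Plus; its data come from 2–3 independent experiments. 90-13 was grown in HMI-9 with G418 and hygromycin B.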

Trypanosoma brucei = experiment: Inhibition of NH3-AU1 epitope-tagged recombinant Trypanosoma brucei AUK1 expressed in procyclic form trypanosome AnTat1.1 assessed as decrease in myelin basic protein phosphorylation at 500 nM preincubated for 5 mins by pull down assay in presence of [gamma-32P]ATP
How it was run: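 AU1-tagged TbAUK1 came from procyclic AnTat1.1 cells pretreated with 16 μM MG132 for 3 h. Lysate was pre-cleared and immunoprecipitated overnight at 4°C on AU1 beads. Bead kinase was mixed with 160 μg myelin basic protein in Hepes/KCl/NaF/MgCl2/DTT buffer, pH 7.4, with drug preincubated 5 min. Reactions were started with 8 μM ATP plus [γ-32P]ATP and run 30 min at 30°C. Products were read by SDS-PAGE autoradiography.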

[3] = tested on: Trypanosoma brucei brucei; experiment: Antitrypanosomal activity against bloodstream form of Trypanosoma brucei brucei AnTat1.1A assessed as inhibition of growth in log phase at 10 uM after 48 hrs by Cell Titer Blue end-point assay; format: functional
How it was run: (§2)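 Log-phase bloodstream-form cells were seeded at 1×10^5 cells/mL and exposed to compound at a single concentration (0.2% DMSO) for 48 h (4 doublings). AnTat1.1A cells were grown in HMI-9 with 10% FBS and 10% Serum Plus. 90-13 cells were grown in HMI-9 with G418 (2.5 μg/mL) and hygromycin B (5 μg/mL). Cells were pelleted and incubated 3 h at 37°C with CellTiter-Blue. Fluorescence was read at 560/590 nm, background-subtracted and normalized to DMSO controls.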

[4] = tested on: Trypanosoma brucei brucei; experiment: Antitrypanosomal activity against bloodstream form of Trypanosoma brucei brucei AnTat1.1A assessed as inhibition of growth in log phase at 1 uM after 48 hrs by Cell Titer Blue end-point assay; format: functional; how it was run: as §2
[5] = tested on: Trypanosoma brucei brucei; experiment: Antitrypanosomal activity against bloodstream form of Trypanosoma brucei brucei Lister 427 90-13 assessed as inhibition of growth in log phase at 10 uM after 48 hrs by Cell Titer Blue end-point assay; format: functional; conditions: Lister 427 90-13, 48 h; how it was run: as §2
[6] = tested on: Trypanosoma brucei brucei; experiment: Antitrypanosomal activity against bloodstream form of Trypanosoma brucei brucei Lister 427 90-13 assessed as inhibition of growth in log phase at 1 uM after 48 hrs by Cell Titer Blue end-point assay; format: functional; conditions: Lister 427 90-13, 48 h; how it was run: as §2
[7] = Selectivity ratio of EC50 for human MOLT4 cells to EC50 for bloodstream form of Trypanosoma brucei rhodesiense YTat1.1; format: ADME, cell-based, MOLT-4; conditions: read-out: Ratio EC50
How it was run: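 Ratio of MOLT-4 EC50 to YTat1.1 EC50. MOLT-4 cells were grown in RPMI 1640 with 20% FBS, seeded at 5×10^4 cells/mL and grown 24 h before compound was added. Treatment used 8 triplicate concentrations between 50 nM and 30 μM for 4 days, followed by a 3 h CellTiter-Blue read at 37°C. The parasite EC50 came from a 48 h CellTiter-Blue dose-response (50 nM–8 μM).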

[8] = tested on: Trypanosoma brucei rhodesiense; experiment: Antitrypanosomal activity against bloodstream form of Trypanosoma brucei rhodesiense YTat1.1 assessed as inhibition of growth in log phase after 48 hrs by Cell Titer Blue end-point assay; format: functional, organism-based; conditions: YTat1.1, 48 h; how it was run: as §1
[9] = tested on: Trypanosoma brucei brucei; experiment: Antitrypanosomal activity against bloodstream form of Trypanosoma brucei brucei assessed as inhibition of growth in log phase at 1 uM after 48 hrs by Cell Titer Blue end-point assay; conditions: read-out: GI

SMILES | selectivity ratio [1] | EC50 (MOLT-4) | EC50 [2] | inhibition (Trypanosoma brucei) | inhibition at 10 µM [3] | inhibition at 1 µM [4] | inhibition at 10 µM [5] | inhibition at 1 µM [6] | selectivity ratio [7] | EC50 [8] | inhibition of growth at 1 µM [9]
Cc1ccc(S(=O)(=O)N2Cc3[nH]nc(NC(=O)c4ccc(N5CCN(C)CC5)cc4)c3C2)cc1 | 0.16 | 940 nM | 5700 nM | Active | – | – | – | – | – | – | –
CN1CCN(c2ccc(C(=O)Nc3n[nH]c4c3CN(C(=O)Cc3cc(F)cc(F)c3F)C4)cc2)CC1 | – | 2310 nM | – | – | 99% | 44% | 94% | 26% | 1.2 | 2000 nM | > 60%
CN1CCN(c2ccc(C(=O)Nc3n[nH]c4c3CN(C(=O)Cc3ccc(F)cc3F)C4)cc2)CC1 | – | – | – | – | 98% | 6% | 62% | 40% | – | – | –
Cc1nc(C)c(CC(=O)N2Cc3[nH]nc(NC(=O)c4ccc(N5CCN(C)CC5)cc4)c3C2)s1 | – | – | – | – | 35% | 13% | 12% | 6% | – | – | –
CN1CCN(c2ccc(C(=O)Nc3n[nH]c4c3CN(C(=O)Cc3c(F)cc(F)cc3F)C4)cc2)CC1 | – | – | – | – | 100% | 23% | 72% | 41% | – | – | –
CO[C@@H](C(=O)N1Cc2[nH]nc(NC(=O)c3ccc(N4CCN(C)CC4)cc3)c2C1)c1ccccc1 [DANUSERTIB] | – | – | 600 nM | Active | – | – | – | – | – | 150 nM | –
CN1CCN(c2ccc(C(=O)Nc3n[nH]c4c3CN(C(=O)Cc3cc(F)cc(F)c3)C4)cc2)CC1 | – | 630 nM | 590 nM | – | 98% | 98% | 99% | 37% | 0.7 | 910 nM | > 60%
CN1CCN(c2ccc(C(=O)Nc3n[nH]c4c3CN(C(=O)Cc3c(F)cccc3F)C4)cc2)CC1 | – | – | – | – | 97% | 20% | 66% | 32% | – | – | –
CN1CCN(c2ccc(C(=O)Nc3n[nH]c4c3CN(C(=O)Cc3cccc5ccccc35)C4)cc2)CC1 | – | 14200 nM | – | – | 98% | 82% | 100% | 26% | 23 | 610 nM | > 60%
CCS(=O)(=O)Nc1ccc2c(c1)/C(=C(/Nc1ccc(CN3CCCCC3)cc1)c1ccccc1)C(=O)N2 | – | – | – | Active | – | – | – | – | – | – | –
CN1CCN(c2ccc(C(=O)Nc3n[nH]c4c3CN(C(=O)Cc3cccc(Cl)c3)C4)cc2)CC1 | – | 4000 nM | 850 nM | – | 98% | 35% | 98% | 33% | 6.9 | 580 nM | > 60%
Cc1[nH]c2ccccc2c1CC(=O)N1Cc2[nH]nc(NC(=O)c3ccc(N4CCN(C)CC4)cc3)c2C1 | – | – | – | – | 98% | 62% | 63% | 34% | 1 | 1200 nM | > 60%
CCc1cccc(CC)c1NC(=O)N1Cc2[nH]nc(NC(=O)c3ccc(N4CCN(C)CC4)cc3)c2C1 [PHA-680632] | – | 220 nM | 4000 nM | Active | – | – | – | – | – | 1250 nM | –
CN1CCN(c2ccc(C(=O)Nc3n[nH]c4c3CN(C(=O)c3ccccc3)C4)cc2)CC1 | 0.05 | 540 nM | 11100 nM | inactive | – | – | – | – | – | – | –
Cc1ccc(C(C)C(=O)N2Cc3[nH]nc(NC(=O)c4ccc(N5CCN(C)CC5)cc4)c3C2)cc1 (racemic) | – | 5480 nM | – | – | 100% | 19% | 100% | 19% | 6.4 | 860 nM | > 60%
CN1CCN(c2ccc(C(=O)Nc3n[nH]c4c3CN(C(=O)CC3CC(=O)c5ccccc53)C4)cc2)CC1 (racemic) | – | – | – | – | 79% | 34% | 35% | 27% | – | – | –
Cc1nc(CC(=O)N2Cc3[nH]nc(NC(=O)c4ccc(N5CCN(C)CC5)cc4)c3C2)cs1 | – | – | – | – | 53% | 23% | 14% | 8% | – | – | –
CN1CCN(c2ccc(C(=O)Nc3n[nH]c4c3CN(C(=O)Nc3ccccc3)C4)cc2)CC1 | 0.58 | 3550 nM | 6100 nM | Active | – | – | – | – | – | – | –
COC(C(=O)N1Cc2[nH]nc(NC(=O)c3ccc(N4CCN(C)CC4)cc3)c2C1)c1ccccc1 (racemic) | – | 4130 nM | – | – | 97% | 77% | 25% | 15% | 6.8 | 610 nM | > 60%
CO[C@@H](C(=O)N1Cc2n[nH]c(NC(=O)c3ccc(N4CCN(C)CC4)cc3)c2C1)c1ccccc1 [DANUSERTIB] | 0.25 | – | – | – | – | – | – | – | 1 | – | –
CC(C)C(C(=O)N1Cc2[nH]nc(NC(=O)c3ccc(N4CCN(C)CC4)cc3)c2C1)c1ccccc1 (racemic) | – | – | 670 nM | – | 99% | 99% | 100% | 62% | 6.3 | 400 nM | > 60%
CN1CCN(c2ccc(C(=O)Nc3n[nH]c4c3CN(C(=O)Cc3ccc(F)c(F)c3)C4)cc2)CC1 | – | – | – | – | 98% | 18% | 53% | 29% | – | – | –
CN1CCN(c2ccc(C(=O)Nc3n[nH]c4c3CN(C(=O)Cc3cc(F)ccc3F)C4)cc2)CC1 | – | – | – | – | 98% | 6% | 97% | 37% | – | – | –
CN1CCN(c2ccc(C(=O)Nc3n[nH]c4c3CN(C(=O)Cc3c(F)ccc(F)c3F)C4)cc2)CC1 | – | 2220 nM | – | – | 98% | 52% | 77% | 14% | 6.9 | 320 nM | > 60%
Cc1cc(C)cc(CC(=O)N2Cc3[nH]nc(NC(=O)c4ccc(N5CCN(C)CC5)cc4)c3C2)c1 | – | 4460 nM | 2560 nM | – | 99% | 85% | 100% | 26% | 4.3 | 1040 nM | > 60%
Cc1ccc(C)c(CC(=O)N2Cc3[nH]nc(NC(=O)c4ccc(N5CCN(C)CC5)cc4)c3C2)c1 | – | 2650 nM | – | – | 99% | 34% | 100% | 18% | 2.2 | 1200 nM | > 60%
CCc1cccc(CC)c1NC(=O)N1Cc2n[nH]c(NC(=O)c3ccc(N4CCN(C)CC4)cc3)c2C1 [PHA-680632] | 0.06 | – | – | – | – | – | – | – | 0.18 | – | –
